# Measured values from different studies.
# Target: MAP kinase-interacting serine/threonine-protein kinase 2 (MKNK2, Homo sapiens, UniProt Q9HBH9)
Compound,observed,technique,concentration,remaining binding [%]
CCC(=O)N[C@@H]1CC[C@H](C(=O)N(C)c2ccc(-c3nc4ccccc4o3)cc2)C1,cell-free assay,competition with immobilised ligand,1 µM,100
O=C(Nc1c[nH]nc1C(=O)NC1CCNCC1)c1cc(F)cc(F)c1,binding,competition with immobilised ligand,1 µM,100
Cc1cnc(Nc2ccc(C(=O)N3CCC(N4CCCC4)CC3)cc2)nc1-c1cc2ccccc2s1,binding,competition with immobilised ligand,1 µM,5.4
CNC(=O)[C@@H]1CC[C@@H](n2c(-c3ccc4cnccc4c3)nc3ccc(C(=O)NCc4cccc(C(N)=O)c4)cc32)C1,binding,competition with immobilised ligand,1 µM,100
C[C@@H]1CCN(c2nccc(-c3cnn4ncccc34)n2)C1,binding,,1 µM,11
CN(C(=O)c1ccccc1)c1cc(N(C)c2ccc3c(c2)CCc2ccc(C(=O)NCCN4CCOCC4)cc2C3=O)ccc1F,cell-free assay,competition with immobilised ligand,1 µM,100
Nc1ncc2c(n1)-c1c([nH]c3ccc(C#CC4CC4)cc13)CCCC2,binding,competition with immobilised ligand,1 µM,77
N#Cc1ccccc1CSc1nnc2c(n1)[nH]c1ccccc12,binding,competition with immobilised ligand,10 µM,95
CO[C@@H](C)c1c(Nc2ccc([C@H](N(C)C(=O)C3CCS(=O)(=O)CC3)C(F)(F)F)cc2)cnc2cc(Cl)nn12,cell-free assay,competition with immobilised ligand,1 µM,100
Cc1cnn2ncc(-c3ccnc(N(C)C)n3)c2c1,binding,,1 µM,49
O=c1nc(-c2ccccn2)sc2ccccc12,binding,competition with immobilised ligand,1 µM,100
c1cnn2ncc(-c3ccnc(N4CCC45COC5)n3)c2c1,binding,,1 µM,3.3
COc1cnc(Nc2cccc(S(N)(=O)=O)c2)nc1N1CCN(c2ccccc2)C(=O)C1,binding,competition with immobilised ligand,1 µM,59
C[C@@H]1CN(c2ccc3ncc(-c4ccc5[nH]nc(C6CC6)c5c4)n3n2)C[C@H](C)O1,binding,competition with immobilised ligand,50 nM,75
CNCc1ccccc1-c1csc([C@H](C)Nc2nc(C)nc3cc(OC)c(OC)cc23)c1,cell-free assay,competition with immobilised ligand,1 µM,71
CC1CCCN1c1nccc(-c2cnn3ncccc23)n1 (centres unmarked),binding,,1 µM,46
COc1ncc2cc3ccccc3nc2c1C#N,cell-free assay,competition with immobilised ligand,5 µM,98
O=C(c1ccc(Nc2ncc(Cl)c(-c3ccc(Cl)s3)n2)cc1)N1CCC(N2CCCC2)CC1,binding,competition with immobilised ligand,1 µM,4.2
CNC(=O)Nc1ccc2c(c1)[C@@]1(CC2)OC(=O)N(CC(=O)N(Cc2ccc(F)cc2)[C@@H](C)C(F)(F)F)C1=O,cell-free assay,competition with immobilised ligand,1 µM,76
CC(C)(C)c1ccc(-c2nc(CBr)nn2-c2cccc(O)c2)cc1,cell-free assay,competition with immobilised ligand,10 µM,62
N[C@H]1CCN(c2nccc(-c3cnn4ncccc34)n2)C1,binding,,1 µM,21
Cn1nc(C(F)(F)F)cc1-c1cnc(N2CCc3cc(S(=O)(=O)Nc4c(F)cc(Cl)cc4F)cc(N4CCCC4=O)c32)nc1,cell-free assay,competition with immobilised ligand,1 µM,94
CCN1CCN(Cc2ccc(C(=O)Nc3ccc(C)c(Oc4ccc5c(c4)CC(=O)N5)c3)cc2C(F)(F)F)CC1,binding,competition with immobilised ligand,1 µM,95
CN(CCCC(F)(F)F)c1nccc(-c2cnn3ncccc23)n1,binding,,1 µM,35
CCCOc1ccc([C@H]2[C@H](C(=O)O)[C@@H](c3ccc4c(c3)OCO4)CN2CC(=O)Nc2c(CC)cccc2CC)cc1,cell-free assay,competition with immobilised ligand,1 µM,74
O=C(c1ccc(Nc2ncc(Cl)c(-c3cc4ccccc4s3)n2)cc1)N1CCC(N2CCCC2)CC1,binding,competition with immobilised ligand,1 µM,6.9
